# Assay outcomes (PubChem)
# Apaf-1 inh – inhibitors of human Apaf-1 apoptosome, primary screen, biochemical, DEVD-Rh110 fluorescence, uHTS; Apoptotic protease-activating factor 1 (Homo sapiens), O14727; reconstituted apoptosome caspase-3 activity; inhibition, % at 20 µM; hit rate 0.71% among 330,000; active = inhibition of at least 40% at 20 µM;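 note: plate controls were DMSO wells for no effect and DEVD-CHO caspase inhibitor wells for full effect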
#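 Material: reconstituted apoptosome with Apaf-1, cytochrome c, caspase-9, procaspase-3, dATP. Technique: Rh110 fluorescence intensity. Buffer or medium: pH 7.5 Hepes buffer with CHAPS, BSA, DTT. Times: 30 min plus 50 min, RT.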
# TDP2 inh – human TDP2 enzyme inhibitors, primary screen, biochemical, epi absorbance, recombinant enzyme; T5PNP hydrolysis, p-nitrophenol absorbance 415 nm; inhibition, % at 12.8 µM; hit rate 0.34% among 370,000; AID 720702, 2013;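 active = inhibition above the mean of all tested compounds plus 3 SD, set per campaign, cut at about 25% in these data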;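 note: 0% = DMSO with enzyme and 100% = buffer with substrate but no TDP2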
# Target sequence (O95551 whole entry, looked up): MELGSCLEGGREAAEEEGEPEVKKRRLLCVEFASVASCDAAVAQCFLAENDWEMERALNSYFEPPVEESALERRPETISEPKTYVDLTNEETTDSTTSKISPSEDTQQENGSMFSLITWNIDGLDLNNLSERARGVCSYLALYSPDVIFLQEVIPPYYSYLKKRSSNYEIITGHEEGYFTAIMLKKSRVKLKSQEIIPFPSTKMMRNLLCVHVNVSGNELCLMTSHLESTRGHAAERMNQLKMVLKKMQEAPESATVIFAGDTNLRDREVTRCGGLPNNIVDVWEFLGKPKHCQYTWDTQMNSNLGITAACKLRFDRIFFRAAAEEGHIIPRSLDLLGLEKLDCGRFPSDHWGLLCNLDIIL
#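 System – recombinant human TDP2 · Amount – 120 nM TDP2 per well · Buffer or medium – Mg2+-containing Tris-HCl buffer, pH 7.5 · Reagent – T5PNP substrate, 5 mM · Dosing – 12.8 µM single point, 1% DMSO · Incubation – 2 h at 37 °C · Measured by – epi absorbance · Read-out basis – percent inhibition · Benchmarks – high control without enzyme, low control DMSO plus TDP2 · Repeats – singlicate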
# PAD4 inh – human PAD4 inhibitors, primary screen, biochemical, fluorescence polarization, 1536-well format. Protein-arginine deiminase type-4 (Homo sapiens), Q9UM07. recombinant PAD4, RCA probe fluorescence polarization. inhibition, % at 6.36 µM. hit rate 0.41% among 330,000. AID 485272, 2010;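 active = percent inhibition above a cutoff equal to the mean of all tested compounds plus 3 SD, cut at about 15% in these data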;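 note: 0% = PAD4 with RCA probe and DMSO and 100% = probe without PAD4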
# GSTO1 counter – inhibitors of recombinant GSTO1, primary screen, counter-screen for RBBP9 inhibitor project, biochemical, fluorescence polarization | hit rate 1.1% among 300,000 | activity-based probe fluorescence polarization | inhibition, % at 5.96 µM | AID 1974, 2009;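 active = inhibition above the campaign mean inhibition plus 3 SD, cut at about 35% in these data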;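 note: 0% = GSTO1-1 with DMSO and 100% = wells lacking GSTO1-1 enzyme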
# Target sequence (P78417 whole entry, looked up): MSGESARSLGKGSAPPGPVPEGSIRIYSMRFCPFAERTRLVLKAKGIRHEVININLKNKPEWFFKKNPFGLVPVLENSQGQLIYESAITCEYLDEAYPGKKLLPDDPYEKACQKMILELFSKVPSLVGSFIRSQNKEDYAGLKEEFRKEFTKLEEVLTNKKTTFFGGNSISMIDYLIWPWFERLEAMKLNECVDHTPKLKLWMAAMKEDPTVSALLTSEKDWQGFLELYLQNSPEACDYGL
# PRMT1 FP inh – PRMT1 methyltransferase inhibitors, primary screen, biochemical, fluorescence polarization. recombinant PRMT1, activity-based probe fluorescence polarization. inhibition, % at 2.79 µM. hit rate 1.3% among 370,000. AID 652257, 2013;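 active = inhibition above about 21% made by adding two undisclosed values, limit read from the data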
# PRMT1 inh conf – PRMT1 methyltransferase inhibitors, confirmation, biochemical, fluorescence polarization, triplicate | shares compounds with PRMT1 FP inh | recombinant His-PRMT1, activity-based probe fluorescence polarization | inhibition, % at 2.79 µM | hit rate 42% among 3,300 | AID 687036, 2013;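 active = mean inhibition across replicates above the hit cutoff derived for the earlier primary screen, cut at about 22% in these data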
# The depositor's hits bear a star; / = no result given. Most compounds without a hit are left out; they make up all but 2.6% or so of the library.
SMILES,Apaf-1 inh,TDP2 inh,PAD4 inh,GSTO1 counter,PRMT1 FP inh,PRMT1 inh conf
CS(=O)(=O)N1CCN(c2ccc([N+](=O)[O-])c(SCc3ccco3)c2)CC1,14,-14,-6,2,33*,2
CCc1ccccc1N1CSC2=C(C#N)C(c3cc(OC)c(OC)cc3OC)CC(=O)N2C1 (centres undefined),43*,15,-19,33,62*,79*
O=C(Nc1ccc(Cl)cc1)c1ccc2sc([C@@H]3O[C@H](CO)[C@@H](O)[C@H]3O)nc2c1,/,-4,/,/,1,/
CC1=C(C(=O)O)N2C(=O)C(NC(=O)c3nn(C)c(C)c3Cl)C2SC1 (centres undefined),-8,-13,-3,4,29*,38*
Cc1c(N2C(=O)/C(=C/C3CC=CCC3)SC2=S)c(=O)n(-c2ccccc2)n1C (centres undefined),5,19,-7,10,39*,26*
CCOC(=O)c1ccc(N=Nc2c(C)[nH]n(-c3ccccc3)c2=O)cc1,6,-10,6,3,-4,/
Cc1ccc(S(=O)(=O)N2[C@H](CC(=O)c3cccs3)OC[C@@H]2C(C)C)cc1,/,-6,/,/,-2,/
COc1ccc(Cc2nnc(Nc3ccc4c(c3)OCCO4)[nH]c2=O)cc1,-1,-2,-6,-6,-4,/
Cc1cccc(N2CCN(C(C(=O)NCc3ccccc3)c3ccc(C(F)(F)F)cc3)CC2)c1C (centres undefined),/,11,/,/,0,/
O=C(NCc1cccnc1)c1cccc(S(=O)(=O)Nc2ccc(F)cc2)c1,10,10,/,/,2,/
CC(C)=CCC/C(C)=C/CNCC(=O)N1c2ccccc2[C@]2(c3ccccc3)C[C@@H]3C(=O)N(C/C=C(\C)CCC=C(C)C)CC(=O)N3[C@H]12,/,2,/,/,-2,/
COC(=O)c1ccc2nc(-c3ccco3)c(Cc3cccc(F)c3)n2c1,/,3,/,/,43*,36*
CC(C(=O)OCC(=O)Nc1ccc(S(=O)(=O)N2CCCCC2)cc1)N1C(=O)c2ccccc2C1=O (centres undefined),27,9,-3,-3,-3,/
O=C(O)c1cc(-c2ccc(-c3ccc(F)cc3)o2)nc2ccccc12,-8,-10,-11,-8,86*,27*
COCc1cccc(C2=CC(=O)C[C@H](c3ccc(F)cc3)C2)c1,14,3,-4,/,-2,/
Cc1cc(/C=N/NC(N)=S)c(O)c(/C=N/NC(N)=S)c1,-29,-1,3,-3,75*,82*
CCN(C(=O)COC(=O)c1cc2ccccc2cc1OC)c1c(N)n(Cc2ccccc2)c(=O)[nH]c1=O,/,4,/,/,-1,/
COC(=O)[C@]12CCCCC=C1N(Cc1ccc(OC)cc1)C(=O)[C@@H]2CC(=O)NCc1cccs1,/,-7,/,/,0,/
C=CCc1cccc2cc(C(=O)Nc3ccccc3C(=O)O)c(=O)oc12,/,1,/,/,36*,18
COC(=O)[C@@]12C[C@@H](CC(=O)N3CCSCC3)C(=O)N(Cc3ccccc3)C1=CCC(C)(C)C2,/,8,/,/,3,/
Cc1ccc(/C=C/C(=O)OCC(=O)c2ccc3c(c2)NC(=O)CO3)o1,3,-8,2,/,17,/
N#Cc1ccc2sn(-c3ccccc3)c(=O)c2c1,/,-4,/,/,87*,98*
O=C(COC(=O)c1cc(-c2ccco2)nc2ccccc12)NCc1ccc2c(c1)OCO2,26,-6,-9,-5,35*,19
Cc1ccc2oc(C(=O)N(C)Cc3ccc(C)o3)c(C)c2c1,10,-18,2,0,51*,64*
CCCCNC(=O)C1CCCN1C(=O)Nc1ccc2c(c1)OCO2 (centres undefined),/,2,/,/,2,/
SMILES,Apaf-1 inh,TDP2 inh,PAD4 inh,GSTO1 counter,PRMT1 FP inh,PRMT1 inh conf
CCc1ccc(OCC(=O)Nc2nnc(-c3ccco3)s2)cc1,-2,-10,0,-5,34*,3
Cc1nc2ccc(S(=O)(=O)NC(CC(C)C)C(=O)O)cc2s1 (centres undefined),0,-6,3,5,35*,3
CCCN=Cc1sc2ccc(OCC)cc2c1O,-3,-8,9,8,88*,29*
NC(=O)c1ccc(SCC(=O)OCC(=O)NC2CCCCCCC2)c([N+](=O)[O-])c1,5,-1,2,/,65*,30*
Cc1c(C)c2ccc(OCC(=O)NCCc3c[nH]c4ccccc34)cc2oc1=O,/,-3,/,/,1,/
O=C(O)/C=C/C(=O)Nc1ccc(C(=O)c2ccccc2)cc1,4,6,-1,-11,3,/
O=C(COc1cccnc1[N+](=O)[O-])NCCc1ccccc1,-5,5,5,10,-2,/
Cc1ccc(NC2=C(Cl)C(=O)OC2NC(=O)c2ccccc2)cc1 (centres undefined),5,-3,-7,-1,-1,/
Cc1ccc(N2C(=O)C3C4C=CC(CNC(=S)Nc5cccc(Cl)c5)(O4)C3C2=O)cc1 (centres undefined),18,-12,-3,-5,90*,53*
O=C1CC(N2CCN(c3ccc(Cl)c(Cl)c3)CC2)C(=O)N1 (centres undefined),-2,5,-4,-1,1,/
CCC(C(=O)Nc1cccc(S(=O)(=O)N(C)c2ccccc2)c1)c1ccccc1 (centres undefined),6,2,-8,/,0,/
Cc1ccnc(NC(c2ccsc2)c2ccc3ccc(C)nc3c2O)c1 (centres undefined),17,-12,1,-11,44*,50*
CC(=O)N(c1ccc2oc(=O)sc2c1)S(=O)(=O)c1cccs1,4,-4,12,27,94*,57*
CCCn1c(CCC(=O)O)ccc1-c1cccs1,8,11,-2,-2,5,/
CN(C)CCN(C(=O)c1ccc(S(=O)(=O)N2CCc3ccccc32)cc1)c1nc2ccc(F)cc2s1,4,15,12,-2,50*,1
CCOc1ccccc1C(=O)N1CCC(Oc2cccnc2)CC1,/,3,/,/,2,/
COc1ccc(-c2onc3ccc(Cl)cc23)cc1,1,-2,-1,1,30*,13
Cc1ccccc1-n1c(SCC(=O)c2cc(C)n(C)c2C)nnc1-c1cccnc1,-9,/,-4,4,/,/
CN1CCN(C(=S)c2ccc(N(C)C)cc2)CC1,1,8,-1,0,43*,43*
O=C(CSc1ccccc1)NNC(=O)c1ccncc1,14,16,/,/,-1,/
COc1ccc(C2OC(=O)c3ccccc3S2)cc1 (centres undefined),29,-15,13,13,38*,17
Cc1cc2c(cc1S(=O)(=O)NCc1ccccc1)NC(=O)CO2,5,0,-4,16,4,/
Cc1ccc(N=c2ssnc2Cl)cc1,6,0,2,2,70*,89*
